Results as given in ChEMBL document CHEMBL1152893, “Synthesis and in vitro trichomonicidal, giardicidal and amebicidal activity of N-acetamide(sulfonamide)-2-methyl-4-nitro-1H-imidazoles” (Eur J Med Chem, 2009).

Assays:
[1] = Selectivity index, ratio of CC50 for MDCK cells to IC50 for Trichomonas vaginalis GT3 trophozoites; format: functional
Giardia intestinalis [2] = experiment: Antiparasitic activity against Giardia intestinalis IMSS:0696 trophozoites after 48 hrs by […]; format: functional, organism-based; conditions: Giardia duodenalis, IMSS:0696, 48 h
How it was run: (§1)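 Axenic trophozoites grown in modified TYI-S-33 with 10% calf serum and bovine bile; exposed 48 h at 37 °C to increasing compound concentrations, DMSO as negative control. Then washed, subcultured 48 h in fresh drug-free medium and counted. IC50 by Probit analysis; triplicate, repeated at least twice.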

[3] = Selectivity index, ratio of CC50 for MDCK cells to IC50 for Giardia intestinalis IMSS:0696 trophozoites; format: functional
[4] = Cytotoxicity against MDCK cells after 72 hrs by MTT assay; format: cell-based, Canis lupus familiaris; conditions: dog
How it was run: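 MDCK cells in DMEM with 10% FBS and penicillin/streptomycin, 37 °C, 5% CO2. 1.5×10⁴ cells/well seeded; above 80% confluence, medium replaced and compounds added from 6.25 upward, DMSO final 0.05%. After 72 h, MTT added for 4 h at 37 °C. Formazan dissolved in acidified isopropanol (0.4 N HCl), OD 540 nm; untreated cells as negative control; CC50 calculated.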

Trichomonas vaginalis [5] = experiment: Antiparasitic activity against Trichomonas vaginalis GT3 trophozoites after 48 hrs by […]; format: functional, organism-based; conditions: GT3, 48 h; how it was run: as §1
Entamoeba histolytica [6] = experiment: Amebicidal activity against Entamoeba histolytica HM-1:IMSS trophozoites after 48 hrs by […]; format: functional, organism-based; how it was run: as §1
[7] = Selectivity index, ratio of CC50 for MDCK cells to IC50 for Entamoeba histolytica HM-1:IMSS trophozoites; format: functional
Entamoeba histolytica [8] = experiment: Ratio of 2-methyl-4(5)-nitroimidazole IC50 to compound IC50 for Entamoeba histolytica HM-1:IMSS trophozoites; format: functional
Trichomonas vaginalis [9] = experiment: Ratio of 2-methyl-4(5)-nitroimidazole IC50 to compound IC50 for Trichomonas vaginalis GT3 trophozoites; format: functional
Trichomonas vaginalis [10] = experiment: Ratio of Benznidazole IC50 to compound IC50 for Trichomonas vaginalis GT3 trophozoites; format: functional
Giardia intestinalis [11] = experiment: Ratio of 2-methyl-4(5)-nitroimidazole IC50 to compound IC50 for Giardia intestinalis IMSS:0696 trophozoites; format: functional, Giardia duodenalis
Giardia intestinalis [12] = experiment: Ratio of Benznidazole IC50 to compound IC50 for Giardia intestinalis IMSS:0696 trophozoites; format: functional, Giardia duodenalis

SMILES	IC50 (Giardia intestinalis [2]) [µM]	IC50 (Trichomonas vaginalis [5]) [µM]	Ratio CC50/IC50 [1]	Ratio CC50/IC50 [3]	CC50 at 72 h [4] [µM]	IC50 (Entamoeba histolytica [6]) [µM]	Ratio CC50/IC50 [7]	Ratio IC50 (Entamoeba histolytica [8])	Ratio IC50 (Trichomonas vaginalis [9])	Ratio IC50 (Trichomonas vaginalis [10])	Ratio IC50 (Giardia intestinalis [11])	Ratio IC50 (Giardia intestinalis [12])
Cc1nc([N+](=O)[O-])cn1CC(=O)Nc1ccc(Cl)cc1	16	9.18	70	40	642	18.1	35	–	5	2	–	–
Cc1nc([N+](=O)[O-])cn1CC(=O)Nc1c(Cl)cccc1Cl	22	37	11	18	396	25.3	16	–	–	–	–	–
Cc1nc([N+](=O)[O-])cn1CC(=O)Nc1ccccc1	49.1	24.6	46	23	1140	26.6	43	–	–	–	–	–
Cc1ncc([N+](=O)[O-])n1CCO [METRONIDAZOLE]	5.36	0.29	–	–	68	–	–	–	–	–	–	–
Cc1nc([N+](=O)[O-])cn1CC(=O)Nc1cccc(C(F)(F)F)c1	37.6	67.4	6	12	435	29.1	15	–	–	–	–	–
Cc1nc([N+](=O)[O-])cn1CC(=O)Nc1ccc(C#N)cc1	11.2	14.2	47	60	672	41.2	16	–	3	–	–	2
Cc1nc([N+](=O)[O-])cn1CC(=O)NCc1ccccc1	17.7	7.98	10	4	77.5	3.96	20	2	5	2	–	–
O=C(Cn1ccnc1[N+](=O)[O-])NCc1ccccc1 [BENZNIDAZOLE]	22.6	18.6	–	–	–	4.27	–	–	–	–	–	–

Continued, in another order:

IC50 (Giardia intestinalis [2]) [µM]	IC50 (Trichomonas vaginalis [5]) [µM]	SMILES	Ratio CC50/IC50 [1]	Ratio CC50/IC50 [3]	CC50 at 72 h [4] [µM]	IC50 (Entamoeba histolytica [6]) [µM]	Ratio CC50/IC50 [7]	Ratio IC50 (Entamoeba histolytica [8])	Ratio IC50 (Trichomonas vaginalis [9])	Ratio IC50 (Trichomonas vaginalis [10])	Ratio IC50 (Giardia intestinalis [11])	Ratio IC50 (Giardia intestinalis [12])
20.2	8.73	CC(=O)Nc1ccc(S(=O)(=O)n2cc([N+](=O)[O-])nc2C)cc1	118	51	1030	3.89	265	2	–	–	–	–
15.3	7.62	Cc1nc([N+](=O)[O-])cn1S(=O)(=O)c1ccc(Cl)cc1	76	38	578	4.03	144	–	–	–	–	–
6.55	8.41	COc1ccc(S(=O)(=O)n2cc([N+](=O)[O-])nc2C)cc1	38	49	321	8.56	38	–	–	–	2	2
7.5	2.93	Cc1nc([N+](=O)[O-])cn1S(=O)(=O)c1ccc([N+](=O)[O-])cc1	209	82	611	7.28	84	–	14	6	2	2
15.4	6.63	Cc1nc([N+](=O)[O-])cn1CC(=O)Nc1ccc([N+](=O)[O-])cc1	120	52	798	15.3	52	–	–	–	–	–
14	9.96	Cc1ccc(S(=O)(=O)n2cc([N+](=O)[O-])nc2C)cc1	99	71	988	3.55	278	2	–	–	–	–
21	5.61	Cc1nc([N+](=O)[O-])cn1CC(=O)Nc1ccc(F)cc1	148	39	828	11.2	74	–	6	3	–	–
10.6	11.5	Cc1nc([N+](=O)[O-])cn1S(=O)(=O)c1ccc(F)cc1	71	77	813	4.44	183	–	–	–	–	–
12	12.5	Cc1nc([N+](=O)[O-])cn1S(=O)(=O)c1ccccc1	101	106	1270	6.74	188	–	–	–	–	–
